Data from article PMC10908290 (Drug Design, Development and Therapy, 2024).
In brackets after ≈: the same amount, converted by molar mass.

What was measured:
[1] = DPPH free radical scavenging; settings: Table 6, unit not given
How it was run: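 Test compound solutions (25 or 100 µg/mL in methanol) added to 0.004% (w/v) methanolic DPPH. After 30 min incubation, absorbance read at 517 nm. Percent inhibition calculated against DPPH solution lacking test material. Run in triplicate.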

mushroom tyrosinase = assay: Mushroom tyrosinase inhibitory activity, spectrophotometric, L-DOPA substrate; format: biochemical
E. coli = assay: Minimum inhibitory concentration, E. coli; format: cell-based; settings: Escherichia coli, read-out: Minimal Inhibitory Concentration (MIC)
[2] = Cytotoxic activity, normal Vero cell line; format: cell-based; settings: African green monkey, Vero cells (normal cell line)
S. aureus = assay: Minimum inhibitory concentration, S. aureus; format: cell-based; settings: Staphylococcus aureus, read-out: Minimal Inhibitory Concentration (MIC)
MCF-7 = assay: Cytotoxic activity, MCF-7; format: cell-based; settings: for CC50: MCF7, read-out: LC50; for SI (Selectivity Index): IC50 value normal cell / IC50 value cancer cell (Vero / MCF-7)
E. coli (MTCC 739) = assay: Antibacterial disc diffusion, E. coli; format: cell-based; settings: Escherichia coli, MTCC739, 24 h, read-out: Diameter of Growth Inhibition Zone
How it was run: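 Test compound dissolved in DMSO at 100 μg/mL and loaded onto 8 mm sterile filter-paper discs. E. coli MTCC 739 prepared from pure colonies in sterile saline, adjusted to 0.5 McFarland, and swabbed onto Mueller-Hinton agar. Plates incubated 24 h at 37°C, then zone of inhibition measured. Ampicillin as reference. Mean ± SD of three independent experiments.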

| SMILES | Antioxidant activity (100 µg/mL) [1] | percentage of tyrosinase inhibition (mushroom tyrosinase; 25 µg/mL) | percentage of tyrosinase inhibition (mushroom tyrosinase; 50 µg/mL) | percentage of tyrosinase inhibition (mushroom tyrosinase; 100 µg/mL) | Tyrosinase inhibition IC50 (mushroom tyrosinase; mean ± SE of three experiments) | MIC (E. coli) | CC50 [2] | MIC (S. aureus) | CC50 (MCF-7; Homo sapiens) | IC (TGI) (MCF-7; Homo sapiens, MCF7, read-out: TGI) | SI (Selectivity Index) (MCF-7) | Cytotoxic activity (MCF-7; Table 6, unit not given, equals MCF-7 LC50) | zone of inhibition at 100 µg/mL (E. coli (MTCC 739)) |
| --- | --- | --- | --- | --- | --- | --- | --- | --- | --- | --- | --- | --- | --- |
| Cc1ccccc1NC(=O)C1C(=O)C(c2ccccc2)c2ccc3c(c21)C(=O)c1ccccc1C3=O (stereo not shown) [Compound 1, 2,6,11-Trioxo-3-Phenyl-N-(o-Tolyl)-2,3,6,11-Tetrahydro-1H-Cyclopenta[a]anthracene-1-Carboxamide] | 58.11 | 13.72 ± 0.02% | 49.30 ± 1.06% | 51.23 ± 0.23% | 77.62 ± 1.20 µg/mL | > 100 µg/mL | 93.01 ± 0.05 µg/mL (≈ 197 µM) | 64 µg/mL (≈ 136 µM) | 87 ± 0.16 µg/mL (≈ 185 µM) | 60.1 ± 0.09 µM | 1.06 | 87.0± 0.16 |  |
| CC1(C)S[C@@H]2[C@H](NC(=O)[C@H](N)c3ccccc3)C(=O)N2[C@H]1C(=O)O [Ampicillin] |  |  |  |  |  |  |  |  |  |  |  |  | 17 mm |
| O=c1cc(CO)occ1O [Kojic acid, reference compound] |  | 56.23 ± 1.12% | 67.21 ± 1.12% | 84.65 ± 1.62% |  |  |  |  |  |  |  |  |  |
| COc1cccc2c1C(=O)c1c(O)c3c(c(O)c1C2=O)C[C@@](O)(C(=O)CO)C[C@@H]3O[C@H]1C[C@H](N)[C@H](O)[C@H](C)O1 [Doxorubicin, reference compound] |  |  |  |  |  |  | 19.85 ± 0.02 µg/mL (≈ 36.5 µM) |  | 0.74 ± 0.01 µg/mL (≈ 1.36 µM) |  | 26.82 |  |  |
